One block for each compound: values may come before it.
Legend:
[1] = biological target: [Pyruvate dehydrogenase (acetyl-transferring)] kinase isozyme 4, mitochondrial (Homo sapiens) (UniProt Q16654); experiment: Inhibition of human recombinant PDHK4 at 500 nM related to control ULK1
[2] = biological target: Tyrosine-protein kinase BTK (Homo sapiens) (UniProt Q06187); experiment: Inhibition of human recombinant BTK at 500 nM related to control ULK1
[3] = biological target: T1, Serine/threonine-protein kinase BRSK1 (Homo sapiens) (UniProt Q8TDC3); experiment: Inhibition of human recombinant BRSK1 at 500 nM related to control ULK1
T1 sequence (whole entry): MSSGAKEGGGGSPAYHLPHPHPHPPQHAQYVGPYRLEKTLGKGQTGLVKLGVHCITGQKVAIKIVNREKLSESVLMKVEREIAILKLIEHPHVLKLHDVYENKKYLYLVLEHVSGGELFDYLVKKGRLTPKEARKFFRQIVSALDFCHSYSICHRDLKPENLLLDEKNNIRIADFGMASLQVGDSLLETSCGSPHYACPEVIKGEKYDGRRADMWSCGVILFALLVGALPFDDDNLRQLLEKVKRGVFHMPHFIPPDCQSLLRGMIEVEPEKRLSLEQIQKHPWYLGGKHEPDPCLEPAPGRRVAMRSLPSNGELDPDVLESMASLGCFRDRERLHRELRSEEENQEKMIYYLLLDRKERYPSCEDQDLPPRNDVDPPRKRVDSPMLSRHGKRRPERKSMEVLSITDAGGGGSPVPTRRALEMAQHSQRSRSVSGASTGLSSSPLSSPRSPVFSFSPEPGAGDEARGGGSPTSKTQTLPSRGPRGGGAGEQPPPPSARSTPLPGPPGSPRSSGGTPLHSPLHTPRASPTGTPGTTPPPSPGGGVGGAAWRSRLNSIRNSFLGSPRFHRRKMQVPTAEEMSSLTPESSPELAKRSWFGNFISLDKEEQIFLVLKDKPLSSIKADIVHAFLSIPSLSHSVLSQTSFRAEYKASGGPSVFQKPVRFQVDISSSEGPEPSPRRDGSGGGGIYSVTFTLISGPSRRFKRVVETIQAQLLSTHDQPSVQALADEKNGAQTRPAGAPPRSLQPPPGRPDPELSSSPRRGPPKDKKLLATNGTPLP
Procedure, shortened: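 Recombinant human kinase panel (327 kinases) run as radiometric activity assays, each kinase in duplicate at one compound concentration. Activity remaining expressed relative to vehicle control; percent inhibition taken as 100% minus % activity remaining.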

[4] = biological target: Tyrosine-protein kinase receptor UFO (Homo sapiens) (UniProt P30530); experiment: Inhibition of human recombinant AXL at 40 nM in presence of ATP by radiometric assay relative to control
Chain of Tyrosine-protein kinase receptor UFO (Homo sapiens) (P30530 whole entry): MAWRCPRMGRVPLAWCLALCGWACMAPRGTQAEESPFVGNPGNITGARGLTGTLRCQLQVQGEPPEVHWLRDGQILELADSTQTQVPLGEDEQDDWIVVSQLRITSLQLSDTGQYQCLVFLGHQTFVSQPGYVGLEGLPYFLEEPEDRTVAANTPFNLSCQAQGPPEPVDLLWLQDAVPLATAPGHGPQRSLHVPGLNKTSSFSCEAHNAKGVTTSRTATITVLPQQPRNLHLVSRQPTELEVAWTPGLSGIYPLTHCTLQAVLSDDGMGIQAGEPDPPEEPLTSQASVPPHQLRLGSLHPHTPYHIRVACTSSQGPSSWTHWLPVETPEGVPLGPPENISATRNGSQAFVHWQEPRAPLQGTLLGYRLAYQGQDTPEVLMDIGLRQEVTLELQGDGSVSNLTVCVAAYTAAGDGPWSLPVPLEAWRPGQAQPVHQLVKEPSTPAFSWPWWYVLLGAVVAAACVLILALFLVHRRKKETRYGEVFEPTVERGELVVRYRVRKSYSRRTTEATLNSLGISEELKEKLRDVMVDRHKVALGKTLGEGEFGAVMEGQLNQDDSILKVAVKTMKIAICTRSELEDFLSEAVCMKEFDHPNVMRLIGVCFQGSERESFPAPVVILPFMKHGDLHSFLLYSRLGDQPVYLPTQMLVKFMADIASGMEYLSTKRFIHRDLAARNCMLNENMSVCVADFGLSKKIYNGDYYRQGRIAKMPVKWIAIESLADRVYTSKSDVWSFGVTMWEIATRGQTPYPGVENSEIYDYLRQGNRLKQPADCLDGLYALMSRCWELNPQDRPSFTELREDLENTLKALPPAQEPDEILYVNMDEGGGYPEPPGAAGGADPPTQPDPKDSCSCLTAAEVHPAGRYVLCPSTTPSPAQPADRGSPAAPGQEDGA
Procedure, shortened: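 Panel of 327 recombinant human kinases, each assayed in vitro by radiometric activity assay in duplicate at a single inhibitor concentration per compound, chosen with reference to its ULK1 inhibition. Activity remaining was expressed as percent of vehicle control, and percent inhibition was calculated as 100 minus percent activity remaining.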

[5] = biological target: T2, Tyrosine-protein kinase ZAP-70 (Homo sapiens) (UniProt P43403); experiment: Inhibition of human recombinant ZAP70 at 40 nM in presence of ATP by radiometric assay relative to control
T2 sequence (whole entry): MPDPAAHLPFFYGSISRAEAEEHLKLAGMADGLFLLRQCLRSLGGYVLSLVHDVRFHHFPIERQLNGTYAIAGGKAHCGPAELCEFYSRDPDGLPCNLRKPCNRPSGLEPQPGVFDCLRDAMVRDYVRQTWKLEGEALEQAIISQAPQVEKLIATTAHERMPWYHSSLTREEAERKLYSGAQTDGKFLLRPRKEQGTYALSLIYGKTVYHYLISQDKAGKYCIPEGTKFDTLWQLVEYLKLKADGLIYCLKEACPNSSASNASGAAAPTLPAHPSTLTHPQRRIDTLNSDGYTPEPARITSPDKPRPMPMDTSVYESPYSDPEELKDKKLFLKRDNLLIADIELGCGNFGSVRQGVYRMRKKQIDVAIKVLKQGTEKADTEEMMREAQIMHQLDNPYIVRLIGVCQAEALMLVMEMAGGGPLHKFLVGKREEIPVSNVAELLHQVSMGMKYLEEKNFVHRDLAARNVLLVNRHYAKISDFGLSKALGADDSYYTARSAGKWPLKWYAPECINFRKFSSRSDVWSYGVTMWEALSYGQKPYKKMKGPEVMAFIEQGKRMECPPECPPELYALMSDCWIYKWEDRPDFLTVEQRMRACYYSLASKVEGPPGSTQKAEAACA

[6] = biological target: Serine/threonine-protein kinase MARK2 (Homo sapiens) (UniProt Q7KZI7); experiment: Inhibition of human recombinant MARK2 at 40 nM related to control ULK1
Chain of Serine/threonine-protein kinase MARK2 (Homo sapiens) (Q7KZI7 whole entry): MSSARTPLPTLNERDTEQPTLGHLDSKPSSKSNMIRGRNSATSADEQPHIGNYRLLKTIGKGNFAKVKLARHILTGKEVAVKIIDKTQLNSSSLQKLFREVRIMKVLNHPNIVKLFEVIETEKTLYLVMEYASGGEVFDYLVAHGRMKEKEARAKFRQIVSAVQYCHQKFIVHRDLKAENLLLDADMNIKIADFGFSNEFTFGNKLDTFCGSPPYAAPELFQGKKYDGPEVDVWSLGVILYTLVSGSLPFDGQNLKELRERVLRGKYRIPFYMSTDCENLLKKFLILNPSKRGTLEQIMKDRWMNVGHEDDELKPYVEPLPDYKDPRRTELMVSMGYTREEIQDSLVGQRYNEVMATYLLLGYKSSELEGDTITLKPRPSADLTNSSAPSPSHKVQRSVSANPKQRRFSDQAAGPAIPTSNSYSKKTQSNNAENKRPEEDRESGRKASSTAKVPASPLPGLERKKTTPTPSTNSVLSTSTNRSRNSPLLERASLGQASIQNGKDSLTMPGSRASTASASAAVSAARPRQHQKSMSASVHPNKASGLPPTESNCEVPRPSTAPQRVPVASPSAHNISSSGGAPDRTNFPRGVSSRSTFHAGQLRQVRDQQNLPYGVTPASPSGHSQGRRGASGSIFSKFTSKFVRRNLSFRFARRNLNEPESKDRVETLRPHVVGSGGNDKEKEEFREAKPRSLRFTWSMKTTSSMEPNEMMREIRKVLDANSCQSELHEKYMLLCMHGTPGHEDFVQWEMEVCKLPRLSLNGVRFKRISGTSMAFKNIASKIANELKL

[7] = biological target: T3, Serine/threonine-protein kinase 17B (Homo sapiens) (UniProt O94768); experiment: Inhibition of human recombinant DRAK2 at 15 nM related to control ULK1
T3 sequence (whole entry): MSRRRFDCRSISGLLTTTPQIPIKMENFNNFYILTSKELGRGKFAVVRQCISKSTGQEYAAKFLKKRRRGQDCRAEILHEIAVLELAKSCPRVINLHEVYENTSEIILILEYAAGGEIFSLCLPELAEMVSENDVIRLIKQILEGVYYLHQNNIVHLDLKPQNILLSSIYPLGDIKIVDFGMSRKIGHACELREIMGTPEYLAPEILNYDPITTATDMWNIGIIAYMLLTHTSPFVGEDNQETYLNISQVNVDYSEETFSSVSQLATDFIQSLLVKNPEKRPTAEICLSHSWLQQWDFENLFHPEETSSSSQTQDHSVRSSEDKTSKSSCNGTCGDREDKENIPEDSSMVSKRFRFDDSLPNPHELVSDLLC

[8] = biological target: Serine/threonine-protein kinase SIK3 (Homo sapiens) (UniProt Q9Y2K2); experiment: Inhibition of human recombinant QSK at 15 nM in presence of ATP by radiometric assay relative to control
Chain of Serine/threonine-protein kinase SIK3 (Homo sapiens) (Q9Y2K2 whole entry, looked up): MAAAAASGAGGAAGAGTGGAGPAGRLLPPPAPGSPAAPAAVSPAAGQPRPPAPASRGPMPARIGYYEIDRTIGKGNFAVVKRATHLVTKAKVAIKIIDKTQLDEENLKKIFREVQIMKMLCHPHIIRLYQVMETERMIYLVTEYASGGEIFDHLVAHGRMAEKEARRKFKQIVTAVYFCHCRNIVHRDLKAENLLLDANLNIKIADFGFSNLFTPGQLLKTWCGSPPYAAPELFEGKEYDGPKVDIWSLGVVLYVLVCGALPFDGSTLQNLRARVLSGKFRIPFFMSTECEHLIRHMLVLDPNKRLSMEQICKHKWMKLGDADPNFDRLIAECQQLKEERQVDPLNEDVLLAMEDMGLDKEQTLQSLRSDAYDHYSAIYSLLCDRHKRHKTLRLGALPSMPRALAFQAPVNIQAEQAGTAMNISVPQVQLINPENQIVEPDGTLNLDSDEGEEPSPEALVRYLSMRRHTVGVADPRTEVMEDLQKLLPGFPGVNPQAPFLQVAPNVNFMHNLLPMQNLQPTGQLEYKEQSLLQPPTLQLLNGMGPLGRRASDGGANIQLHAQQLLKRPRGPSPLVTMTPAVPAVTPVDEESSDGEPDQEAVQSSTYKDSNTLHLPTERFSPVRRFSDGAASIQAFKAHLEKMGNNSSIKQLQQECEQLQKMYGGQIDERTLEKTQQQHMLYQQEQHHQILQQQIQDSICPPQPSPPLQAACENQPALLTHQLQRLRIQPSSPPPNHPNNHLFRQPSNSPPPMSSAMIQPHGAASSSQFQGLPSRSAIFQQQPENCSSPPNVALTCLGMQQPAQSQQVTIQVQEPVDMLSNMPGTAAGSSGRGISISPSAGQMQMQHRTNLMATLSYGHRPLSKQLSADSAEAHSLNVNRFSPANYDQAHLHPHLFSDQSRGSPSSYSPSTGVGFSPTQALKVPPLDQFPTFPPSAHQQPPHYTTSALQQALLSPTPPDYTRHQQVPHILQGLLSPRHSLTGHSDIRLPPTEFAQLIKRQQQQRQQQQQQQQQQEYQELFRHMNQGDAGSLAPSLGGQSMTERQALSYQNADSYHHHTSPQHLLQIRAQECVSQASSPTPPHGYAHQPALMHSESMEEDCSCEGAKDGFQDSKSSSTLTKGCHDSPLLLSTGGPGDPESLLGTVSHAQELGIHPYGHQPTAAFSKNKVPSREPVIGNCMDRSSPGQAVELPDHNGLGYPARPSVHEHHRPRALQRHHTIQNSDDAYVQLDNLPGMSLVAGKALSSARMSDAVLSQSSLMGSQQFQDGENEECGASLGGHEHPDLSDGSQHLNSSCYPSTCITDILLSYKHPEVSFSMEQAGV

Chain of Tyrosine-protein kinase BTK (Homo sapiens) (Q06187 whole entry): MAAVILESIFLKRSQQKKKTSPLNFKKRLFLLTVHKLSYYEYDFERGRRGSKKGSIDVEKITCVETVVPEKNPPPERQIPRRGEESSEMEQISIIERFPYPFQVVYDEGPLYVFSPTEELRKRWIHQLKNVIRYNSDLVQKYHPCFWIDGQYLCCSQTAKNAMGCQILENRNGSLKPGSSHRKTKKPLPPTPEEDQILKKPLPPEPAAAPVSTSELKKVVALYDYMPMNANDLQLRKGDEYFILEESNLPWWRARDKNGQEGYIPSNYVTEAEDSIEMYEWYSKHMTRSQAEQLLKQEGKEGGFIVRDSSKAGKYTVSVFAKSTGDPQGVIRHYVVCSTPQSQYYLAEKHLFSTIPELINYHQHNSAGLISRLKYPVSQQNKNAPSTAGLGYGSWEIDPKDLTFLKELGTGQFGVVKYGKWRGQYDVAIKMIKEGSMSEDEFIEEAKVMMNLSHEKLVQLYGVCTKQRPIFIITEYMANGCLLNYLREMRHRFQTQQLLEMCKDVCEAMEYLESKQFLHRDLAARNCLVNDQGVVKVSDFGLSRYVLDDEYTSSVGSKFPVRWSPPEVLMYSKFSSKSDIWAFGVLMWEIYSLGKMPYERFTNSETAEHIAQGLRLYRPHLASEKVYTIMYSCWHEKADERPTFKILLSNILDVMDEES
Chain of [Pyruvate dehydrogenase (acetyl-transferring)] kinase isozyme 4, mitochondrial (Homo sapiens) (Q16654 whole entry, looked up): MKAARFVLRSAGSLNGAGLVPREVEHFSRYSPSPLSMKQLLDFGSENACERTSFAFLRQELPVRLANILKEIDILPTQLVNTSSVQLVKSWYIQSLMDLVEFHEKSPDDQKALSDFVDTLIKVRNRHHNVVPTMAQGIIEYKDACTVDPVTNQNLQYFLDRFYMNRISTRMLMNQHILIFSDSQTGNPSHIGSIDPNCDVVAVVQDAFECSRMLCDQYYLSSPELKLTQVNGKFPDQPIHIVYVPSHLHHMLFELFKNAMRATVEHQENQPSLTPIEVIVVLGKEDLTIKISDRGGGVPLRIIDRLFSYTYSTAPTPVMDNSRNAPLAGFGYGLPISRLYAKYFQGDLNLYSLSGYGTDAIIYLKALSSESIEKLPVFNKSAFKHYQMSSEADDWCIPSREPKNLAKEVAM

fold change (FC) [1]: 0.07
fold change (FC) [2]: 0
fold change (FC) [3]: 0.03
Compound: CNC(=O)c1ccccc1Oc1nc(Nc2cc(OC)c(OC)c(OC)c2)ncc1Br

inhibition [4]: 5%
inhibition [5]: 0%
fold change (FC) [6]: 0.16
Compound: O=C(N[C@@H](C1CC1)C(F)(F)F)c1cc(-c2cnn3cc(-c4ccc(F)cc4)cnc23)cs1

fold change (FC) [7]: 0.78
inhibition [8]: 86%
Compound: CC(C)[C@H](NC(=O)c1cc(-c2cnn3cc(-c4ccc(OCCN5CCCCC5)cc4)cnc23)cs1)C(F)(F)F

Reference: ChEMBL document CHEMBL5653631, “A Potent and Selective ULK1 Inhibitor Suppresses Autophagy and Sensitizes Cancer Cells to Nutrient Stress” (iScience, 2018)
